From PMC2793091 (Biochemistry, 2009)
Read-outs that look alike come from different tables or passages of the source. Values belong to the compound of their own block, whether it stands above or below them.

Assays:
[1] = tested on: VAChT; details: cited from earlier work
[2] = pH 10
[3] = Solubility in binding buffers at different pH
[4] = titration of (±)-vesamicol absorbance at 263 nm; cited from earlier work
[5] = tested on: postnuclear supernatant from cells not transfected with VAChT; type: binding, rat; details: five nM [3H]vesamicol
Procedure, shortened: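 Postnuclear supernatant (1500g, 10 min) from untransfected PC12^A123.7 cells, in sucrose/HEPES/DTT buffer pH 7.4. 20 μg protein mixed with iso-osmolal MES/HEPES/AMPSO pH buffer. Started with [³H]vesamicol in potassium tartrate/HEPES/DTT buffer; 10 min, 23°. pH measured just before filtration. Two portions filtered, washed with ice-cold buffer containing 5 μM (±)-vesamicol, scintillation-counted, averaged. Nonspecific binding measured with 5 μM (±)-vesamicol.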

[6] = tested on: sigma 1 receptors; details: cited from earlier work
[7] = tested on: sigma 2 receptors; details: cited from earlier work

solubility [2]: soluble
Compound: Nc1cccc2c1CC(N1CCC(c3ccccc3)CC1)C(O)C2 (racemic) [(±)-ABV, (±)-aminobenzovesamicol]
potency relative to (±)-vesamicol [1]: about 1000 fold

Compound: (±)-trans-2-(4-phenylpiperidino)cyclohexanol [(±)-vesamicol]
solubility ([3]; 200 μM, pH 10 (data not shown)): not soluble
solubility ([3]; 1 mM, acidic and neutral pH): soluble

Compound: (−)-[^3H]trans-2-(4-phenylpiperidino)cyclohexanol [[^3H]vesamicol]
pKaves (protonated vesamicol) [4]: 9.0 ± 0.1
"specific-nonspecific" binding ([5]; high pH): ~ 0.4 pmol/mg
"specific-nonspecific" binding ([5]; low pH): essentially no

Compound: (−)-trans-2-(4-phenylpiperidino)cyclohexanol [(−)-vesamicol]
affinity relative to VAChT [6]: only somewhat less than for VAChT
pKaves (protonated vesamicol) [4]: 9.0 ± 0.1
affinity relative to VAChT [7]: only somewhat less than for VAChT
